A selection: hits, their analogues and other compounds. The true share with any hit is near 5.1%.
STAT3 inh-1 – STAT3 signaling inhibition | U3A cells, IL-6 STAT3-luciferase reporter, luminescence; host cell line lacks STAT1 | inhibition, % at 5.5 µM | actives 0.89% (n = 190,000) | AID 862;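 active = inhibition above the mean inhibition across all screened compounds plus 3 SD, cut at about 44% in these data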;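 also: 0% = DMSO only wells and 100% = 100 µM nifuroxazide control wells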
STAT1 blocker – STAT1 signaling inhibition; NIH 3T3 STAT1-luciferase reporter, IFN-gamma, luminescence; actives 0.35% (n = 200,000); AID 920; inhibition, % at 5.5 µM;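 active = inhibition above a set limit, the mean inhibition across all tested compounds plus 3 SD, cut at about 34% in these data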;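 also: 0% = IFN-gamma with DMSO and 100% = IFN-gamma with 300 µM nifuroxazide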
NF-kB expr up – NF-kB expression increase, human neuronal cells. actives 1.6% (n = 190,000). NF-kB reporter expression; active compounds read high. fold change at 12.5 µM. AID 1239; in the data active = fold change above about 3.3
STAT1 activator – increases IFN-gamma driven STAT1 reporter signal; actives 2.6% (n = 200,000); activation (% of control), % at 5.5 µM; NIH 3T3 STAT1-luciferase reporter, luminescence; 100% = IFN-gamma alone, no compound; AID 932;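 active = activation above the screen-wide mean activation plus 3 SD, cut at about 130% in these data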;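 also: raw ratio to IFN-gamma control signal so 100% means no change and 0% no light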
APP 5'UTR act – APP 5'UTR luciferase reporter activation; actives 1% (n = 190,000); AID 1276; activation, % at 2 µM; SH-SY5Y APP 5'UTR luciferase reporter, luminescence; zero percent = DMSO vehicle wells;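 active = activation above a set limit, based on mean plus 3 SD of controls, cut at about 140% in these data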
STAT3 activator – STAT3 signaling activation. AID 871. U3A cells, IL-6 STAT3-luciferase reporter, luminescence; 100% = signal with IL-6 EC80 alone. activation (% of control), % at 5.6 µM. actives 0.91% (n = 190,000);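 active = activation above the screen-wide mean of compound activation plus 3 SD, cut at about 130% in these data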;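 also: 0% = background luminescence of wells with medium and substrate only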
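system = STAT3-luciferase reporter U3A cells | reagent = IL-6 stimulus at 33 ng/mL final | timing = 1 h compound pre-exposure, 6 h IL-6 stimulation, 37 °C | measured by = luminescence | evaluation = % activation versus median of IL-6-stimulated wells | control set = IL-6-only wells as 100% reference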
STAT3 inh-2 – confirmation of STAT3 signaling inhibitors | shares compounds with STAT3 inh-1 | U3A cells, IL-6 STAT3 luciferase reporter, luminescence; cell line lacks STAT1 | inhibition, % at 5.7 µM | actives 45% (n = 1,200) | AID 1265;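 active = inhibition above the hit cutoff computed for the primary STAT3 screen, cut at about 44% in these data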;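 also: 0% = IL-6 plus DMSO and 100% = IL-6 plus nifuroxazide control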
NFkB inh STAT3ct – counter-screen for STAT3 inhibitors: NF-kappaB inhibition | AID 1308 | actives 36% (n = 1,200) | inhibition, % at 5.7 µM | HEK293T NF-kB luciferase reporter, TNF-alpha induced | shares compounds with STAT3 inh-1;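 active = inhibition above the mean of solvent-only control wells plus 3 SD, cutoff set per campaign, cut at about 13% in these data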;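 also: 0% = TNF-alpha with DMSO and 100% = TNF-alpha with MG high control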
STAT1 inh STAT3c – counter-screen for STAT3 inhibitors: STAT1 inhibition | shares compounds with STAT3 inh-1 | actives 27% (n = 1,200) | inhibition, % at 5.7 µM | NIH 3T3 STAT1-luciferase reporter, IFN-gamma induced, luminescence | AID 1317;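 active = inhibition above the mean plus 3 SD of solvent-only control wells, limit set per screening run, cut at about 16% in these data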;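 also: 0% = DMSO with IFN-gamma and 100% = nifuroxazide control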
An asterisk follows results filed as active; nt = no result shown.

SMILES	STAT3 inh-1	STAT1 blocker	NF-kB expr up	STAT1 activator	APP 5'UTR act	STAT3 activator	STAT3 inh-2	NFkB inh STAT3ct	STAT1 inh STAT3c
O=c1c2ccccc2nc(N/N=C/c2ccc(O)cc2)n1O	52.4*	24.4	1.76	77.5	34.7	56.2	30.8	16.5*	33.6*
N#Cc1ccsc1NC(=O)CSc1ncn[nH]1	7.7	-6.9	1.22	108.7	-27.8	96.0	nt	nt	nt
CN(C)C(=S)Nc1cccc(-c2n[nH]c(=S)o2)c1	13.3	7.5	1.06	91.5	0.3	97.2	nt	nt	nt
C=CCN=c1scc(-c2ccc3c(c2)NC(=O)CO3)n1/N=C(\C)c1ccccn1	75.3*	20.7	0.75	80.5	-51.6	39.2	74.4*	18.3*	22.0*
O=C(CO/N=C/c1ccccc1O)N1CCc2ccccc21	-4.9	-7.9	1.19	107.0	16.0	104.1	nt	nt	nt
O=c1c(Cl)c(Cl)cnn1Cc1ccccc1Cl	47.5*	6.3	1.35	94.2	-91.9	62.8	55.5*	26.7*	20.0*
O=C(Nc1ccc(N2CCN(C(=O)c3ccco3)CC2)c(Cl)c1)c1cc2ccccc2o1	47.8*	9.3	0.29	99.8	75.0	62.4	47.8*	10.8	3.9
C=CCSc1nc2sc(C)c(C)c2c(=O)n1N	-4.3	-3.3	0.92	102.9	8.2	108.1	nt	nt	nt
N#Cc1c(/N=C/c2cccs2)sc2c1CCCCC2	67.0*	-21.4	1.05	119.6	148.5*	44.6	21.2	-24.4	-120.6
CCSc1ccc(-c2ccc(C)cc2)nn1	46.6*	1.0	6.58*	98.4	187.0*	65.0	11.9	-32.0	-97.8
N/C(=N\N=C\c1ccc2c(c1)OCO2)c1nonc1N	54.2*	-33.9	7.59*	131.9*	221.0*	55.1	32.9	-13.8	-98.4
O=C(CSc1ccccc1)Nc1nccs1	-0.4	-11.8	1.45	112.8	-3.9	104.7	nt	nt	nt
CCOC(=O)C1CCN(c2nc(C)nc3c2oc2ccccc23)CC1	nt	nt	0.77	nt	nt	nt	nt	nt	nt
Cc1cccc(C)c1NC(=O)N1CCN(c2nc3ccccc3s2)CC1	56.5*	3.8	1.46	96.5	-4.7	55.0	56.8*	8.3	4.4
COCCOC(=O)c1c(C)oc2ccc(OCC=C(C)C)cc12	2.9	0.9	1.05	99.2	-14.6	100.0	nt	nt	nt
Cc1cc(C(=O)COC(=O)c2n[nH]c3ccccc23)c(C)n1CC1CCCO1 (stereo not drawn)	64.4*	0.8	1.01	99.3	168.0*	46.9	19.5	-4.6	-70.3
O=c1c2ccccc2nc(N/N=C/c2c(O)ccc3ccccc23)n1O	46.5*	7.6	2.62	93.0	-57.1	61.5	-9.0	21.4*	-1.8
CCOC(=O)CCc1c(C)c2ccc(OCC(=O)N(CC)CC)c(C)c2oc1=O	-0.7	1.9	0.95	98.3	-21.7	102.2	nt	nt	nt
COCCn1c(C)cc(C(=O)COC(=O)c2c(C)nn(Cc3ccccc3)c2C)c1C	8.4	7.3	0.88	93.4	8.0	97.2	nt	nt	nt
O=C(Nc1nc2ccccc2[nH]1)c1ccc(F)cc1	71.7*	-3.1	2.69	102.8	107.0	39.2	33.8	-7.1	-73.7
O=C(CCCOc1ccccc1)N1CCCCC1	48.2*	-0.8	2.07	100.7	103.0	62.4	7.0	-8.0	-74.4
O=S(=O)(NCC1CCCO1)c1ccc(-c2ccc(S(=O)(=O)NCC3CCCO3)cc2)cc1 (stereo not drawn)	78.5*	24.5	1.05	76.0	-6.3	37.5	84.5*	33.1*	22.0*
Cn1nc(CC(=O)Nc2ccc3c(c2)OCCO3)c2ccccc2c1=O	82.9*	26.1	0.6	76.5	-4.7	33.6	78.3*	34.0*	28.4*
O=C(N/N=C1\CCCc2ccccc21)c1ccc([N+](=O)[O-])cc1	-9.0	-23.7	0.64	121.9	-3.7	107.5	nt	nt	nt
CCOC(=O)C1CCN(C(c2cccnc2)c2c(NC(=O)c3ccco3)sc(C)c2C)CC1 (stereo not drawn)	50.0*	6.3	0.92	94.2	9.3	57.5	63.5*	14.3*	-2.2
SMILES	STAT3 inh-1	STAT1 blocker	NF-kB expr up	STAT1 activator	APP 5'UTR act	STAT3 activator	STAT3 inh-2	NFkB inh STAT3ct	STAT1 inh STAT3c
CCC(=O)N1CCN(c2ccc(NC(=O)c3cc4ccccc4o3)cc2Cl)CC1	49.0*	8.1	0.35	92.5	-14.3	61.1	34.3	-3.0	-13.6
CSCCC(NC(C)=O)C(=O)Oc1ccc2c3c(c(=O)oc2c1)CCCC3 (stereo not drawn)	24.8	6.6	1.07	94.3	0.2	83.8	nt	nt	nt
Cc1cc(C(=O)COc2ccccc2C(N)=O)c(C)n1CC1CCCO1 (stereo not drawn)	72.9*	24.5	1.17	77.0	22.1	43.7	70.4*	21.8*	16.5*
COc1cc2[nH]c(=O)n(CCC(=O)NC3CCCC3)c(=O)c2cc1OC	2.9	-0.3	1.07	100.9	28.5	103.1	nt	nt	nt
O=C(CSC1=NCCS1)Nc1ccnc2ccccc12	64.2*	32.4	0.78	70.2	24.3	49.3	74.7*	20.8*	24.1*
Cc1nc(SCC(=O)Nc2c(C)nn(C)c2C)c2cnn(-c3ccccc3)c2n1	43.9*	16.1	0.83	85.3	0.6	64.7	41.3	11.9	9.8
O=C(/C=C/Nc1ccc(F)cc1)c1cccs1	51.3*	22.0	nt	80.2	160.3*	64.0	-7.0	-11.5	-75.3
COc1cccc(NC(=S)NNC(=O)c2c([N+](=O)[O-])c(C)nn2C)c1	8.2	-2.7	1.1	102.5	13.4	96.7	nt	nt	nt
CCOc1ccc(NC(=O)N2CCN(c3nc4ccccc4s3)CC2)cc1	54.8*	25.0	1.09	77.2	2.8	56.6	39.4	3.3	16.7*
Cc1oc(-c2ccc3c(c2)OCCO3)cc1C(=O)O	63.8*	9.3	2.52	92.5	25.4	50.3	92.9*	56.4*	74.3*
COc1cc([N+](=O)[O-])ccc1NC(=O)Nc1ccc2c(c1)OCCO2	16.3	-5.7	0.92	103.2	21.7	91.1	nt	nt	nt
COCCn1c(-c2cccs2)nc2c(c(=O)c3ccccc3n2C)c1=O	8.9	-3.7	0.5	103.3	9.0	102.2	nt	nt	nt
CCN(CC)C(=O)C1CCCN(c2ccc([N+](=O)[O-])cc2)C1 (stereo not drawn)	7.7	-10.2	0.96	107.6	-16.7	95.4	nt	nt	nt
CCCCSc1nc2c(cnn2-c2ccc(F)cc2)c(=O)[nH]1	1.6	3.7	1.11	96.7	4.5	103.1	nt	nt	nt
Cc1[nH]n(-c2ccc(Cl)cc2)c(=O)c1C(=O)c1ccccc1	0.1	-21.0	1.16	117.5	11.0	102.0	nt	nt	nt

Compound activity: PubChem BioAssay, several laboratories
